Reference: ChEMBL document CHEMBL2057152, “Synthesis and antibacterial activity against Clostridium difficile of novel demethylvancomycin derivatives” (2012)
Converted amounts (≈) assume the structure as drawn.

Legend:
Type in all cases: functional
[1] = tested on: Enterococcus faecalis; assay: Antibacterial activity against Enterococcus faecalis ATCC 700802 after 16 hrs by two-fold serial dilution method; details: ATCC 700802, 16 h
How it was run: (§1)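 CLSI agar dilution MIC. Compounds are dissolved in 50% water in DMSO as a stock, twofold serially diluted in sterile water, then diluted 10-fold into Mueller-Hinton agar. Organisms are grown in MH broth at 35 °C for 8 h and adjusted to 0.5 McFarland. They are applied to the drug-containing plates by multipoint inoculator and incubated at 35 °C for 16 h. Vancomycin and demethylvancomycin serve as controls.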

[2] = tested on: Clostridioides difficile; assay: Antibacterial activity against Clostridium difficile IQCC 23903 after 16 hrs by two-fold serial dilution method; details: IQCC 23903, 16 h; how it was run: as §1
[3] = Antibacterial activity against Clostridium difficile ATCC 43255 after 16 hrs by two-fold serial dilution method; details: Clostridioides difficile, ATCC 43255, 16 h; how it was run: as §1
[4] = tested on: Clostridioides difficile; assay: Antibacterial activity against Clostridium difficile ATCC 700792 after 16 hrs by two-fold serial dilution method; details: ATCC 700792, 16 h; how it was run: as §1
[5] = tested on: Clostridioides difficile; assay: Antibacterial activity against Clostridium difficile ATCC 700057 after 16 hrs by two-fold serial dilution method; details: ATCC 700057, 16 h; how it was run: as §1
[6] = tested on: Clostridioides difficile; assay: Ratio of MIC for vancomycin to compound MIC for Clostridium difficile IQCC 23903 after 16 hrs by two-fold serial dilution method
[7] = tested on: Clostridioides difficile; assay: Ratio of MIC for vancomycin to compound MIC for Clostridium difficile ATCC 700792 after 16 hrs by two-fold serial dilution method
[8] = tested on: Clostridioides difficile; assay: Ratio of MIC for demethylvancomycin to compound MIC for Clostridium difficile IQCC 23903 after 16 hrs by two-fold serial dilution method
[9] = tested on: Clostridioides difficile; assay: Ratio of MIC for vancomycin to compound MIC for Clostridium difficile ATCC 700057 after 16 hrs by two-fold serial dilution method
[10] = tested on: Clostridioides difficile; assay: Ratio of MIC for demethylvancomycin to compound MIC for Clostridium difficile ATCC 700792 after 16 hrs by two-fold serial dilution method
[11] = tested on: Clostridioides difficile; assay: Ratio of MIC for vancomycin to compound MIC for Clostridium difficile ATCC 43255 after 16 hrs by two-fold serial dilution method
[12] = tested on: Clostridioides difficile; assay: Ratio of MIC for demethylvancomycin to compound MIC for Clostridium difficile ATCC 43255 after 16 hrs by two-fold serial dilution method
[13] = tested on: Clostridioides difficile; assay: Ratio of MIC for demethylvancomycin to compound MIC for Clostridium difficile ATCC 700057 after 16 hrs by two-fold serial dilution method

SMILES | MIC [1] [µg/mL] | MIC [2] [µg/mL] | MIC [3] [µg/mL] | MIC [4] [µg/mL] | MIC [5] [µg/mL] | Ratio [6] | Ratio [7] | Ratio [8] | Ratio [9] | Ratio [10] | Ratio [11] | Ratio [12] | Ratio [13]
COc1ccc(CN[C@@]2(C)C[C@H](O[C@H]3[C@H](Oc4c5cc6cc4Oc4ccc(cc4Cl)[C@@H](O)[C@@H](NC(=O)[C@H](N)CC(C)C)C(=O)N[C@@H](CC(N)=O)C(=O)N[C@H]6C(=O)N[C@H]4C(=O)N[C@H](C(=O)N[C@H](C(=O)O)c6cc(O)cc(O)c6-c6cc4ccc6O)[C@H](O)c4ccc(c(Cl)c4)O5)O[C@H](CO)[C@@H](O)[C@@H]3O)O[C@@H](C)[C@H]2O)cc1 | 16 (≈ 10.3 µM) | 0.5 (≈ 0.321 µM) | 0.5 (≈ 0.321 µM) | 1 (≈ 0.643 µM) | 0.5 (≈ 0.321 µM) |  |  |  |  |  |  |  | 
CC(C)C[C@@H](N)C(=O)N[C@H]1C(=O)N[C@@H](CC(N)=O)C(=O)N[C@H]2C(=O)N[C@H]3C(=O)N[C@H](C(=O)N[C@H](C(=O)O)c4cc(O)cc(O)c4-c4cc3ccc4O)[C@H](O)c3ccc(c(Cl)c3)Oc3cc2cc(c3O[C@@H]2O[C@H](CO)[C@@H](O)[C@H](O)[C@H]2O[C@H]2C[C@](C)(NCc3ccc(F)cc3)[C@H](O)[C@H](C)O2)Oc2ccc(cc2Cl)[C@H]1O | 16 (≈ 10.4 µM) | 0.5 (≈ 0.324 µM) | 0.5 (≈ 0.324 µM) | 0.5 (≈ 0.324 µM) | 0.5 (≈ 0.324 µM) |  |  |  |  |  |  |  | 
CC(C)C[C@@H](N)C(=O)N[C@H]1C(=O)N[C@@H](CC(N)=O)C(=O)N[C@H]2C(=O)N[C@H]3C(=O)N[C@H](C(=O)N[C@H](C(=O)O)c4cc(O)cc(O)c4-c4cc3ccc4O)[C@H](O)c3ccc(c(Cl)c3)Oc3cc2cc(c3O[C@@H]2O[C@H](CO)[C@@H](O)[C@H](O)[C@H]2O[C@H]2C[C@](C)(NCc3ccc(Cl)cc3)[C@H](O)[C@H](C)O2)Oc2ccc(cc2Cl)[C@H]1O | 16 (≈ 10.3 µM) | 0.25 (≈ 0.16 µM) | 0.25 (≈ 0.16 µM) | 0.25 (≈ 0.16 µM) | 0.5 (≈ 0.321 µM) | 2 | 2 | 2 | 2 | 2 | 2 | 2 | 2
CC(C)C[C@@H](N)C(=O)N[C@H]1C(=O)N[C@@H](CC(N)=O)C(=O)N[C@H]2C(=O)N[C@H]3C(=O)N[C@H](C(=O)N[C@H](C(=O)O)c4cc(O)cc(O)c4-c4cc3ccc4O)[C@H](O)c3ccc(c(Cl)c3)Oc3cc2cc(c3O[C@@H]2O[C@H](CO)[C@@H](O)[C@H](O)[C@H]2O[C@H]2C[C@](C)(NCc3ccc(Br)cc3)[C@H](O)[C@H](C)O2)Oc2ccc(cc2Cl)[C@H]1O | 8 (≈ 4.99 µM) | 0.25 (≈ 0.156 µM) | 0.25 (≈ 0.156 µM) | 0.25 (≈ 0.156 µM) | 0.25 (≈ 0.156 µM) | 2 | 2 | 2 | 2 | 2 | 2 | 2 | 2
CC(C)C[C@@H](N)C(=O)N[C@H]1C(=O)N[C@@H](CC(N)=O)C(=O)N[C@H]2C(=O)N[C@H]3C(=O)N[C@H](C(=O)N[C@H](C(=O)O)c4cc(O)cc(O)c4-c4cc3ccc4O)[C@H](O)c3ccc(c(Cl)c3)Oc3cc2cc(c3O[C@@H]2O[C@H](CO)[C@@H](O)[C@H](O)[C@H]2O[C@H]2C[C@](C)(NCc3cc4ccccc4o3)[C@H](O)[C@H](C)O2)Oc2ccc(cc2Cl)[C@H]1O | 8 (≈ 5.11 µM) | 0.5 (≈ 0.319 µM) | 1 (≈ 0.639 µM) | 1 (≈ 0.639 µM) | 0.5 (≈ 0.319 µM) |  |  |  |  |  |  |  | 
CC(C)C[C@@H](N)C(=O)N[C@H]1C(=O)N[C@@H](CC(N)=O)C(=O)N[C@H]2C(=O)N[C@H]3C(=O)N[C@H](C(=O)N[C@H](C(=O)O)c4cc(O)cc(O)c4-c4cc3ccc4O)[C@H](O)c3ccc(c(Cl)c3)Oc3cc2cc(c3O[C@@H]2O[C@H](CO)[C@@H](O)[C@H](O)[C@H]2O[C@H]2C[C@](C)(NCc3ccco3)[C@H](O)[C@H](C)O2)Oc2ccc(cc2Cl)[C@H]1O | 32 (≈ 21.1 µM) | 0.5 (≈ 0.33 µM) | 0.5 (≈ 0.33 µM) | 0.5 (≈ 0.33 µM) | 0.5 (≈ 0.33 µM) |  |  |  |  |  |  |  | 
CC(C)C[C@@H](N)C(=O)N[C@H]1C(=O)N[C@@H](CC(N)=O)C(=O)N[C@H]2C(=O)N[C@H]3C(=O)N[C@H](C(=O)N[C@H](C(=O)O)c4cc(O)cc(O)c4-c4cc3ccc4O)[C@H](O)c3ccc(c(Cl)c3)Oc3cc2cc(c3O[C@@H]2O[C@H](CO)[C@@H](O)[C@H](O)[C@H]2O[C@H]2C[C@](C)(NCc3cccs3)[C@H](O)[C@H](C)O2)Oc2ccc(cc2Cl)[C@H]1O | 32 (≈ 20.9 µM) | 0.5 (≈ 0.326 µM) | 0.5 (≈ 0.326 µM) | 0.5 (≈ 0.326 µM) | 0.5 (≈ 0.326 µM) |  |  |  |  |  |  |  | 
CCCCCCCCCCCCCN[C@@]1(C)C[C@H](O[C@H]2[C@H](Oc3c4cc5cc3Oc3ccc(cc3Cl)[C@@H](O)[C@@H](NC(=O)[C@H](N)CC(C)C)C(=O)N[C@@H](CC(N)=O)C(=O)N[C@H]5C(=O)N[C@H]3C(=O)N[C@H](C(=O)N[C@H](C(=O)O)c5cc(O)cc(O)c5-c5cc3ccc5O)[C@H](O)c3ccc(c(Cl)c3)O4)O[C@H](CO)[C@@H](O)[C@@H]2O)O[C@@H](C)[C@H]1O | 4 (≈ 2.47 µM) | 1 (≈ 0.618 µM) | 1 (≈ 0.618 µM) | 2 (≈ 1.24 µM) | 2 (≈ 1.24 µM) |  |  |  |  |  |  |  | 
CC(C)=CCC/C(C)=C/CN[C@@]1(C)C[C@H](O[C@H]2[C@H](Oc3c4cc5cc3Oc3ccc(cc3Cl)[C@@H](O)[C@@H](NC(=O)[C@H](N)CC(C)C)C(=O)N[C@@H](CC(N)=O)C(=O)N[C@H]5C(=O)N[C@H]3C(=O)N[C@H](C(=O)N[C@H](C(=O)O)c5cc(O)cc(O)c5-c5cc3ccc5O)[C@H](O)c3ccc(c(Cl)c3)O4)O[C@H](CO)[C@@H](O)[C@@H]2O)O[C@@H](C)[C@H]1O | 16 (≈ 10.2 µM) | 0.5 (≈ 0.318 µM) | 0.5 (≈ 0.318 µM) | 0.5 (≈ 0.318 µM) | 0.5 (≈ 0.318 µM) |  |  |  |  |  |  |  | 
CC(C)CCN[C@@]1(C)C[C@H](O[C@H]2[C@H](Oc3c4cc5cc3Oc3ccc(cc3Cl)[C@@H](O)[C@@H](NC(=O)[C@H](N)CC(C)C)C(=O)N[C@@H](CC(N)=O)C(=O)N[C@H]5C(=O)N[C@H]3C(=O)N[C@H](C(=O)N[C@H](C(=O)O)c5cc(O)cc(O)c5-c5cc3ccc5O)[C@H](O)c3ccc(c(Cl)c3)O4)O[C@H](CO)[C@@H](O)[C@@H]2O)O[C@@H](C)[C@H]1O | 32 (≈ 21.3 µM) | 0.5 (≈ 0.332 µM) | 1 (≈ 0.664 µM) | 1 (≈ 0.664 µM) | 1 (≈ 0.664 µM) |  |  |  |  |  |  |  | 
CC(C)C[C@@H](N)C(=O)N[C@H]1C(=O)N[C@@H](CC(N)=O)C(=O)N[C@H]2C(=O)N[C@H]3C(=O)N[C@H](C(=O)N[C@H](C(=O)O)c4cc(O)cc(O)c4-c4cc3ccc4O)[C@H](O)c3ccc(c(Cl)c3)Oc3cc2cc(c3O[C@@H]2O[C@H](CO)[C@@H](O)[C@H](O)[C@H]2O[C@H]2C[C@](C)(NCC3CCCCC3)[C@H](O)[C@H](C)O2)Oc2ccc(cc2Cl)[C@H]1O | 16 (≈ 10.4 µM) | 0.5 (≈ 0.326 µM) | 1 (≈ 0.653 µM) | 1 (≈ 0.653 µM) | 0.5 (≈ 0.326 µM) |  |  |  |  |  |  |  | 
CCC(CC)CN[C@@]1(C)C[C@H](O[C@H]2[C@H](Oc3c4cc5cc3Oc3ccc(cc3Cl)[C@@H](O)[C@@H](NC(=O)[C@H](N)CC(C)C)C(=O)N[C@@H](CC(N)=O)C(=O)N[C@H]5C(=O)N[C@H]3C(=O)N[C@H](C(=O)N[C@H](C(=O)O)c5cc(O)cc(O)c5-c5cc3ccc5O)[C@H](O)c3ccc(c(Cl)c3)O4)O[C@H](CO)[C@@H](O)[C@@H]2O)O[C@@H](C)[C@H]1O | 32 (≈ 21.1 µM) | 2 (≈ 1.32 µM) | 2 (≈ 1.32 µM) | 2 (≈ 1.32 µM) | 2 (≈ 1.32 µM) |  |  |  |  |  |  |  | 
CC(C)C[C@@H](N)C(=O)N[C@@H]1C(=O)N[C@@H](CC(N)=O)C(=O)N[C@H]2C(=O)N[C@H]3C(=O)N[C@H](C(=O)N[C@H](C(=O)O)c4cc(O)cc(O)c4-c4cc3ccc4O)[C@H](O)c3ccc(c(Cl)c3)Oc3cc2cc(c3O[C@@H]2O[C@H](CO)[C@@H](O)[C@H](O)[C@H]2O[C@H]2C[C@](C)(N)C(O)[C@H](C)O2)Oc2ccc(cc2Cl)[C@H]1O (stereo partly specified) [DEMETHYLVANCOMYCIN] | > 32 | 0.5 (≈ 0.348 µM) | 0.5 (≈ 0.348 µM) | 0.5 (≈ 0.348 µM) | 0.5 (≈ 0.348 µM) |  |  |  |  |  |  |  | 
CN[C@H](CC(C)C)C(=O)N[C@H]1C(=O)N[C@@H](CC(N)=O)C(=O)N[C@H]2C(=O)N[C@H]3C(=O)N[C@H](C(=O)N[C@H](C(=O)O)c4cc(O)cc(O)c4-c4cc3ccc4O)[C@H](O)c3ccc(c(Cl)c3)Oc3cc2cc(c3O[C@@H]2O[C@H](CO)[C@@H](O)[C@H](O)[C@H]2O[C@H]2C[C@](C)(N)[C@H](O)[C@H](C)O2)Oc2ccc(cc2Cl)[C@H]1O [VANCOMYCIN] | 32 (≈ 22.1 µM) | 0.5 (≈ 0.345 µM) | 1 (≈ 0.69 µM) | 1 (≈ 0.69 µM) | 0.5 (≈ 0.345 µM) |  |  |  |  |  |  |  | 
